Source: PubChem BioAssay
ROMK mod: modulators of human ROMK potassium channel; P48048; Tet-inducible ROMK, thallium flux fluorescence; actives lie on both sides; B-score at 10 µM; 2% of 130,000 active;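 active = signal ratio slope over the read window, or its plate-corrected B-score, at least 3 SD from the plate mean, either direction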;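 note: B-score of the F/F0 ratio slope over 7 to 12 s after thallium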
14-3-3 Bad inh: disrupts binding of bovine 14-3-3 zeta to phospho-Bad peptide; P63103; TR-FRET 14-3-3zeta/Dy647-pBad peptide displacement, 1 h; inhibition, % at 21.7 µM; 0.71% of 220,000 active; AID 781;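 active = inhibition above about 70%, limit read from the data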;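 note: 0% = full 14-3-3 plus peptide FRET controls and 100% = background without 14-3-3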
NCF1 inh: blocks human p47phox regulatory protein of NADPH oxidases; inhibition, % at 24.7 µM; 0.53% of 220,000 active; p47phox/p22phox peptide binding, fluorescence polarization, 2 h; P14598; AID 1274;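 active = inhibition above about 30%, limit read from the data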;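 note: 0% = p47phox with labelled peptide and 100% = labelled peptide alone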
Target sequence (P14598 whole entry, looked up): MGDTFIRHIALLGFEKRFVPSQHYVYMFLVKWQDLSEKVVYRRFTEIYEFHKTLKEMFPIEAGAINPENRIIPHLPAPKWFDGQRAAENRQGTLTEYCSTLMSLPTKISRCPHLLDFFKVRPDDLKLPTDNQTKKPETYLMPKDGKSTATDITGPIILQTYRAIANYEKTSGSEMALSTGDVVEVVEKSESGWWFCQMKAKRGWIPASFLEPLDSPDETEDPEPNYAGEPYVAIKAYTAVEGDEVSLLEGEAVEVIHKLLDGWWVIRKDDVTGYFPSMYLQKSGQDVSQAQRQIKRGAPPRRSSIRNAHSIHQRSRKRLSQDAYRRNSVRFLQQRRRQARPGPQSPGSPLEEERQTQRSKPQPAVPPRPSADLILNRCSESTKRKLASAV
WT yeast gro inh: growth inhibition of WT yeast, mitochondrial fusion screen; inhibition, % at 10 µM; 2.1% of 190,000 active; mitochondrial fusion phenotypic screen, WT strain; in the data active = inhibition above about 58%; tested in S. cerevisiae
Cl transport mod: modulators of human KCC2 chloride dependent transport; 2.2% of 190,000 active; Q9H2X9; B-score of Tl+ flux slope (higher = more flux/activation; lower = inhibition) at 10 µM; KCC2 cells, thallium flux FluoZin-2 fluorescence;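 active = thallium flux slope and its plate-corrected score both differing from the plate sample mean at a set confidence after two filtering rounds, in either direction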;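 note: slope of fluorescence scaled to starting intensity during 10 to 20 s after thallium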
RBBP9 inhibitor: human RBBP9 hydrolase inhibition; 0.2% of 220,000 active; recombinant RBBP9, FP-Rh probe fluorescence polarization; inhibition, % at 7.94 µM;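 active = inhibition above the campaign mean of all tested compounds plus 3 SD, cut at about 14% in these data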;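 note: plate controls were DMSO wells with RBBP9 for no effect and wells lacking RBBP9 protein for full effect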
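Material: RBBP9 protein. Amount: RBBP9 at 2.5 µM in dispensed solution, before mixing. Schedule: 30 min then 45 min, 25 °C. Medium: Tris buffer pH 8.0, NaCl, Pluronic. Measured by: fluorescence polarization. Measure: percent inhibition from mP, scaled between DMSO and no-protein wells. Replication: one well per compound.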
* hit, by the source's call; x = not tested or not shown; [ ] = dose if it differs, or a comment. Shown are actives, neighbours in structure and some others; about 5.8% of the full set was active somewhere.

SMILES	ROMK mod	14-3-3 Bad inh	NCF1 inh	WT yeast gro inh	Cl transport mod	RBBP9 inhibitor
CCOC(=O)Cn1c(=NC(=O)CSC(C)=O)sc2ccccc21	x	-8	-1	4	0.31	-3
O=c1c(O)cccc2cc(O)c(O)c(O)c12	x	94*	-25	x	-0.2	1
Cc1cc(C(=O)Nn2c(-c3ccc(Br)cc3)nc3ccccc3c2=O)ccc1[N+](=O)[O-]	-1.4	-19	-14	68*	-0.34	-5
CCOC(=O)c1ccc(NC(=O)c2cc3c(s2)CCC3)cc1	x	3	-1	x	0.39	-3
Cc1ccc(S(=O)(=O)N(CC(=O)O)Cc2ccccc2)cc1	0.35	-3	-15	2	0.011	-2
CS(=O)(=O)N(CC(=O)N1CCCC1)Cc1ccc(Cl)cc1	1	-14	-1	1	1.7	-8
CCOc1ccc(C(=O)Nc2sc3c(c2C(=O)OC)CC(C)(C)NC3(C)C)cc1	x	0	-8	26	-0.15	2
COc1ccc(C2CC(c3ccc(Br)cc3)=NN2C(=O)c2cccnc2)cc1 (stereo unspecified)	-1.2	4	-20	64*	-0.26	-4
CC(C)[C@H](NC(=O)C1(c2ccccc2)CCN(C(=O)OC(C)(C)C)CC1)C(=O)O	x	-1	58*	13	x	3
CN(C(=O)COC(=O)c1ccc(-c2ccc(O)cc2)cc1)C1CCS(=O)(=O)C1 (stereo unspecified)	x	4	-18	x	0.0064	-14
COc1ccc(CN2C(=O)c3cccnc3C2O)cc1 (stereo unspecified)	x	87*	-15	6	-0.15	-7
CCN1CCN(C(=O)c2ccc3c(=O)n(CCC4=CCCCC4)c(=O)[nH]c3c2)CC1	x	-1	-10	-2	0.051	8
CCc1nnc(NC(=O)c2cc3ccccc3oc2=O)s1	x	0	0	-6	-0.39	-4
Cc1ccc(C2(C(F)(F)F)NC(=O)N3CCN=C3S2)cc1 (stereo unspecified)	x	-10	2	2	0.14	-5
CC1=[N+](C)c2c(ccc3cccnc23)C1(C)C	0.35	-3	-96	82*	0.71	-42
Cc1ccccc1C(=O)NNC(=S)NC(=O)c1ccc(Cl)cc1Cl	4.9*	-2	-7	-9	28*	4
Cc1cc(NCCCn2ccnc2)n2ncc(-c3ccc(Cl)cc3)c2n1	x	1	-14	64*	0.9	-2
O=C(NC(=S)N1CCN(Cc2ccccc2)CC1)c1cccnc1	0.48	-1	3	16	-0.23	-13
CC(=O)N1CCN(c2c(F)c(F)c(C(F)(F)F)c(F)c2F)CC1	0.45	-3	6	0	-0.7	0
COc1ccc(-c2nc(CN3CCCCC3c3nccn3C)c(C)o2)c(C)c1C (stereo unspecified)	-0.78	-11	-10	75*	0.44	-3
CC(C)N1C/C(=C/c2cccnc2)C(=O)/C(=C/c2cccnc2)C1	-1.6	-1	0	5	0.51	-3
O=C(/C=C/c1cccs1)NC(=S)NNC(=O)c1ccccc1O	3.1*	-23	-16	30	12*	-3
c1ccc(-c2csc3ncnc(NCC4COc5ccccc5O4)c23)cc1 (stereo unspecified)	-1.5	-5	-44	72*	1.1	-11
CCn1c2ccccc2c2cc(CN3CCN(Cc4cc(OC)ccc4O)CC3)ccc21	0.098	43	3	60*	0.53	-13
Cc1ccc2c(c1)c(N=O)c(O)n2Cc1ccc(Cl)cc1	-2.6	-14	-2	74*	0.026	-46
SMILES	ROMK mod	14-3-3 Bad inh	NCF1 inh	WT yeast gro inh	Cl transport mod	RBBP9 inhibitor
CCC(CC)C1=NN2C(=N)/C(=C\c3cc(C)n(-c4cccc(C)c4)c3C)C(=O)N=C2S1	-0.15	-8	-37	6	6.3	-12
CN(Cc1ccccc1)CC(O)COc1ccc(CNCCc2ccncc2)cc1 (stereo unspecified)	-0.12	86*	-2	4	-0.23	0
N=c1ccn(CC(=O)c2ccc(-c3ccccc3)cc2)cc1	-0.44	4	1	66*	0.054	-9
COc1cc(/C=C/C(=O)O)cc(S(=O)(=O)N(CC(C)C)CC(C)C)c1OC	0.73	-9	-1	9	-2.7	-1
O=C(O)c1ccccc1N/N=C\c1ccnc2ccccc12	-0.51	78*	-48	10	-2.1	-5
CCCCNC(=O)c1cc2cc(CC)ccc2[nH]1	0.52	0	-9	x	0.74	-11
